Experimental data as given in ChEMBL document CHEMBL1124747, “Properties of the nucleic acid photoaffinity labeling agent 3-azidoamsacrine” (J Med Chem, 1990).

How the values were obtained:
[1] = Induction frequency for L5178Y cells was evaluated at dose 0.005 mg/mL in dark-I condition (expt-I); assay type: functional, Mus musculus
Summary of the method: (§1)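 L5178Y suspension cells (3 × 10^6/mL, 5% CO2, 37 °C, shaking) exposed 20 h without activating enzyme; light arm irradiated 6.5 min (Hg lamp, <340 nm filtered). Cells washed, grown 24 h more and kept at 3 × 10^5/mL. Viability from 200 cells in soft agar; TFT (0.1 mg/mL) resistant colonies from 10^6 cells in triplicate dishes, counted at 10 days.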

[2] = Mutation frequency for L5178Y cells was evaluated at dose 0.005 mg/mL in dark condition (expt-II); assay type: functional, Mus musculus; summary of the method: as §1
[3] = Relative mutation induction for L5178Y cells was evaluated at dose 0.008 mg/mL in dark-II condition (expt-I); assay type: functional, Mus musculus
[4] = Ability to block cleavage of C/CGG site in HpaII enzyme with the light activated test compound/DNA ratio 4(no. of sites=26); += light activation
Summary of the method: (§2)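 pBR322 plasmid mixed with drug at 0.015, 0.12 or 0.48 mM (drug:DNA 1:8, 1:1 or 4:1), equilibrated on ice 30 min in the dark in 5 mM potassium phosphate pH 5.5, then irradiated 1 h with a medium-pressure Hg lamp (<340 nm filtered); dark set kept as control. Digested overnight with 10× excess enzyme plus DTT; fragments resolved on 1.2% agarose in TBE.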

[5] = Induction frequency for L5178Y cells was evaluated at dose 0.005 mg/mL in dark condition (expt-II); assay type: functional, Mus musculus; summary of the method: as §1
[6] = Mean value of mutation induction for L5178Y cells was evaluated at dose 0.005 mg/mL in dark-I condition (expt-I); assay type: functional, Mus musculus; summary of the method: as §1
[7] = Ability to block cleavage of TTT/AAA site in DraI enzyme with the light activated test compound/DNA ratio 4(no. of sites=3); += light activation; summary of the method: as §2
[8] = Viability of L5178Y cells was evaluated at dose 0.008 mg/mL in light-II condition (expt-I); assay type: functional, Mus musculus
Summary of the method: (§3)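 L5178Y cells were exposed for 20 h at 3 × 10^6 cells/mL. Light arms then received 6.5 min of Hg-lamp irradiation filtered to remove light below 340 nm. Cells were washed twice in Fischer's medium, grown a further 24 h and held at 3 × 10^5 cells/mL. For viability, 200 cells were plated in soft-agar cloning medium in triplicate dishes, and colonies were counted by an automated counter after 10 days.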

[9] = Ability to block cleavage of G/GNCC site in Restriction endonuclease Sau961 with the light activated test compound/DNA ratio 1(no. of sites=15); += light activation; summary of the method: as §2
[10] = Ability to block cleavage of […] site in NciI enzyme with the light activated test compound/DNA ratio 1:8(no. of sites=10); += light activation; summary of the method: as §2
[11] = Viability of L5178Y cells was evaluated at dose 0.005 mg/mL in dark-I condition (expt-I); assay type: functional, Mus musculus; summary of the method: as §3
[12] = Mean value of mutation induction for L5178Y cells was evaluated at dose 0.005 mg/mL in light-I condition (expt-I); assay type: functional, Mus musculus; summary of the method: as §1
[13] = Relative toxicity against mammalian L5178Y cells at dose 0.008 mg/mL in dark-2 condition (expt-I); assay type: functional, Mus musculus; settings: in the assay text read “0.008 µg/mL” for “0.008 mg/mL”
Summary of the method: (§4)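 L5178Y mouse cells in suspension, 3 × 10^6 cells/mL, were exposed for 20 h at 37 °C in a shaker at 150 rpm under 5% CO2, without an activating enzyme. Light arms were irradiated for 6.5 min with a medium-pressure Hg lamp filtered to remove light below 340 nm; dark arms were not. Toxicity was taken as the Coulter-counted density of treated cells versus solvent control.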

[14] = Relative toxicity against mammalian L5178Y cells at dose 0.005 mg/mL in dark-1 condition (expt-I); assay type: functional, Mus musculus; summary of the method: as §4
[15] = Induction frequency for L5178Y cells was evaluated at dose 0.005 mg/mL in light condition (expt-II); assay type: functional, Mus musculus; summary of the method: as §1
[16] = Induction frequency for L5178Y cells was evaluated at dose 0.008 mg/mL in dark-II condition (expt-I); assay type: functional, Mus musculus; summary of the method: as §1
[17] = Viability of L5178Y cells was evaluated at dose 0.005 mg/mL in light condition (expt-II); assay type: functional, Mus musculus; summary of the method: as §3
[18] = Mean value of mutation induction for L5178Y cells was evaluated at dose 0.005 mg/mL in dark condition (expt-II); assay type: functional, Mus musculus
Summary of the method: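 L5178Y cells in suspension culture, gassed with 5% CO2 in air, shaken at 150 rpm, 37 °C. Cells at 3 × 10^6/mL were dosed for 20 h, unirradiated and without activating enzyme, then washed twice in Fop and grown 24 h more. TFT-resistant mutants came from 10^6 cells plated in three dishes of cloning medium with 0.1 mg/mL TFT, colonies counted at 10 days; frequency expressed ×10^6.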

[19] = Induction frequency for L5178Y cells was evaluated at dose 0.005 mg/mL in light-I condition (expt-I); assay type: functional, Mus musculus; summary of the method: as §1
[20] = Half-life was evaluated in water in the presence of light; assay type: ADME
[21] = Ability to block cleavage of C/CGG site in HpaII enzyme with the light activated test compound/DNA ratio 1(no. of sites=26); += light activation; summary of the method: as §2
[22] = Mutation frequency for L5178Y cells was evaluated at dose 0.005 mg/mL in dark-I condition (expt-I); assay type: functional, Mus musculus; summary of the method: as §1
[23] = Ability to block cleavage of TTT/AAA site in DraI enzyme with the light activated test compound/DNA ratio 1:8(no. of sites=3); += light activation; summary of the method: as §2
[24] = Relative mutation induction for L5178Y cells was evaluated at dose 0.005 mg/mL in light condition (expt-II); assay type: functional, Mus musculus; summary of the method: as §1
[25] = Relative mutation induction for L5178Y cells was evaluated at dose 0.005 mg/mL in light-I condition (expt-I); assay type: functional, Mus musculus; summary of the method: as §1
[26] = Viability of L5178Y cells was evaluated at dose 0.008 mg/mL in dark-II condition (expt-I); assay type: functional, Mus musculus; summary of the method: as §3
[27] = Ability to block cleavage of GCC/GGC site in NaeI enzyme with the light activated test compound/DNA ratio 1:8(no. of sites=4); += light activation; summary of the method: as §2
[28] = Ability to block cleavage of C/CGG site in HpaII enzyme with the light activated test compound/DNA ratio 1:8(no. of sites=26); += light activation; summary of the method: as §2
[29] = Relative toxicity against mammalian L5178Y cells at dose 0.008 mg/mL in light-2 condition (expt-I); assay type: functional, Mus musculus; summary of the method: as §4
[30] = Ability to block cleavage of TTT/AAA site in DraI enzyme with the light activated test compound/DNA ratio 1(no. of sites=3); += light activation; summary of the method: as §2
[31] = Ability to block cleavage of GG/CC site in HaeIII enzyme with the light activated test compound/DNA ratio 1(no. of sites=22); += light activation; summary of the method: as §2
[32] = Half-life was evaluated in water in the absence of light; assay type: ADME
[33] = Ability to block cleavage of […] site in NciI enzyme with the light activated test compound/DNA ratio 4(no. of sites=10); += light activation; summary of the method: as §2

## COc1cc(NS(C)(=O)=O)ccc1Nc1c2ccccc2nc2cc(N=[N+]=[N-])ccc12.Cl
[1]
  Induced frequency: 319
[2]
  Mutation frequency: 504 10e6 F
[3]
  Relative activity: 23
[4]
  Blockage activity: Light activation
[5]
  Induced frequency: 366
[6]
  Mean value: 99.7
[7]
  Blockage activity: Light activation
[8]
  Viability: 0
[9]
  Blockage activity: Light activation
[10]
  Blockage activity: Light activation
[11]
  Viability: 66.7
[12]
  Mean value: 123.7
[13]
  Relative toxicity: 55
[14]
  Relative toxicity: 69
[15]
  Induced frequency: 411
[16]
  Induced frequency: 457
[17]
  Viability: 35.7
[18]
  Mean value: 95
[19]
  Induced frequency: 280
[20]
  half-life: 2.02 min
[21]
  Blockage activity: Light activation
[22]
  Mutation frequency: 427 10e6 F
[23]
  Blockage activity: Light activation
[24]
  Relative activity: 28
[25]
  Relative activity: 30
[26]
  Viability: 22.3
[27]
  Blockage activity: Light activation
[28]
  Blockage activity: Light activation
[29]
  Relative toxicity: 55
[30]
  Blockage activity: Light activation
[31]
  Blockage activity: Light activation
[32]
  half-life: > 14 days
[33]
  Blockage activity: Light activation
